# Measured values reported in ChEMBL document CHEMBL4689842, “EUbOPEN Chemogenomics Library wave 1” (2021).
# Test system: Fibroblast
# Test: Multiplex assay against human fibroblast
# Assay type: toxicity, cell-based
# Method in brief: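 Live cells were stained at seeding with Hoechst33342, BioTracker Green Microtubule Cytoskeleton Dye, MitoTracker Red and Annexin V Alexa Fluor 680. Following compound addition, they were imaged on a CQ1 microscope at 37°C and 5% CO2 and gated by CellPathfinder machine learning into Hoechst high-intensity objects or normal cells, with normal cells split into healthy, pyknosed or fragmented nuclei and pyknosed cells into mitotic or apoptotic. Tubulin, mitochondrial-mass and membrane-permeability phenotypes are per cents of healthy-nucleus cells.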
# [1] = 12 h, 1 µM, compound concentration 1 uM, replicate 1
# [2] = 12 h, 1 µM, compound concentration 1 uM, replicate 2
# [3] = 12 h, 10 µM, compound concentration 10 uM, replicate 1
# [4] = 12 h, 10 µM, compound concentration 10 uM, replicate 2
# [5] = 24 h, 1 µM, compound concentration 1 uM, replicate 1
# [6] = 24 h, 1 µM, compound concentration 1 uM, replicate 2
# [7] = 24 h, 10 µM, compound concentration 10 uM, replicate 1
# [8] = 24 h, 10 µM, compound concentration 10 uM, replicate 2
# [9] = 48 h, 1 µM, compound concentration 1 uM, replicate 1
# [10] = 48 h, 1 µM, compound concentration 1 uM, replicate 2
# [11] = 48 h, 10 µM, compound concentration 10 uM, replicate 1
# [12] = 48 h, 10 µM, compound concentration 10 uM, replicate 2
smiles,measurement,setting,value
CC(C)(O)CNc1ncc(-c2ccnc(Nc3ccnc(Cl)c3)n2)c(CC2CC2)n1,Population Apoptotic (%),[1],59%
same,Population Fragmented Nuclei (%),[1],27%
same,Population Healthy Nuclei (%),[1],46%
same,Population Hoechst High Intensity Objects (%),[1],14%
same,Population Membrane Permeable-Phenotype (%),[1],35%
same,Population Mitochondria Different-Phenotype (%),[1],6%
same,Population Mitotic Cells (%),[1],40%
same,Population Normal (%),[1],85%
same,Population Pyknosed Nuclei (%),[1],25%
same,Population Tubulin-Different-Phenotype (%),[1],54%
same,Total Cell Count,[1],121
same,Population Apoptotic (%),[2],9%
same,Population Fragmented Nuclei (%),[2],9%
same,Population Healthy Nuclei (%),[2],78%
same,Population Hoechst High Intensity Objects (%),[2],5%
same,Population Membrane Permeable-Phenotype (%),[2],5%
same,Population Mitochondria Different-Phenotype (%),[2],17%
same,Population Mitotic Cells (%),[2],90%
same,Population Normal (%),[2],94%
same,Population Pyknosed Nuclei (%),[2],12%
same,Population Tubulin-Different-Phenotype (%),[2],14%
same,Total Cell Count,[2],97
same,Population Apoptotic (%),[3],58%
same,Population Fragmented Nuclei (%),[3],32%
same,Population Healthy Nuclei (%),[3],24%
same,Population Hoechst High Intensity Objects (%),[3],7%
same,Population Membrane Permeable-Phenotype (%),[3],18%
same,Population Mitochondria Different-Phenotype (%),[3],45%
same,Population Mitotic Cells (%),[3],41%
same,Population Normal (%),[3],92%
same,Population Pyknosed Nuclei (%),[3],43%
same,Population Tubulin-Different-Phenotype (%),[3],90%
same,Total Cell Count,[3],97
same,Population Apoptotic (%),[4],15%
same,Population Fragmented Nuclei (%),[4],10%
same,Population Healthy Nuclei (%),[4],64%
same,Population Membrane Permeable-Phenotype (%),[4],28%
same,Population Mitochondria Different-Phenotype (%),[4],96%
same,Population Mitotic Cells (%),[4],84%
same,Population Pyknosed Nuclei (%),[4],26%
same,Population Tubulin-Different-Phenotype (%),[4],100%
same,Total Cell Count,[4],93
same,Population Apoptotic (%),[5],53%
same,Population Fragmented Nuclei (%),[5],35%
same,Population Healthy Nuclei (%),[5],51%
same,Population Hoechst High Intensity Objects (%),[5],10%
same,Population Membrane Permeable-Phenotype (%),[5],31%
same,Population Mitochondria Different-Phenotype (%),[5],0%
same,Population Mitotic Cells (%),[5],46%
same,Population Normal (%),[5],90%
same,Population Pyknosed Nuclei (%),[5],12%
same,Population Tubulin-Different-Phenotype (%),[5],53%
same,Total Cell Count,[5],130
same,Population Apoptotic (%),[6],20%
same,Population Fragmented Nuclei (%),[6],11%
same,Population Healthy Nuclei (%),[6],74%
same,Population Hoechst High Intensity Objects (%),[6],4%
same,Population Membrane Permeable-Phenotype (%),[6],10%
same,Population Mitochondria Different-Phenotype (%),[6],20%
same,Population Mitotic Cells (%),[6],80%
same,Population Normal (%),[6],95%
same,Population Pyknosed Nuclei (%),[6],15%
same,Population Tubulin-Different-Phenotype (%),[6],16%
same,Total Cell Count,[6],136
same,Population Apoptotic (%),[7],63%
same,Population Fragmented Nuclei (%),[7],20%
same,Population Healthy Nuclei (%),[7],32%
same,Population Hoechst High Intensity Objects (%),[7],8%
same,Population Membrane Permeable-Phenotype (%),[7],28%
same,Population Mitochondria Different-Phenotype (%),[7],60%
same,Population Mitotic Cells (%),[7],36%
same,Population Normal (%),[7],91%
same,Population Pyknosed Nuclei (%),[7],47%
same,Population Tubulin-Different-Phenotype (%),[7],89%
same,Total Cell Count,[7],95
same,Population Apoptotic (%),[8],47%
same,Population Fragmented Nuclei (%),[8],14%
same,Population Healthy Nuclei (%),[8],40%
same,Population Hoechst High Intensity Objects (%),[8],14%
same,Population Membrane Permeable-Phenotype (%),[8],47%
same,Population Mitochondria Different-Phenotype (%),[8],89%
same,Population Mitotic Cells (%),[8],52%
same,Population Normal (%),[8],85%
same,Population Pyknosed Nuclei (%),[8],44%
same,Population Tubulin-Different-Phenotype (%),[8],100%
same,Total Cell Count,[8],105
same,Population Apoptotic (%),[9],100%
same,Population Fragmented Nuclei (%),[9],51%
same,Population Healthy Nuclei (%),[9],46%
same,Population Hoechst High Intensity Objects (%),[9],18%
same,Population Membrane Permeable-Phenotype (%),[9],27%
same,Population Mitochondria Different-Phenotype (%),[9],3%
same,Population Mitotic Cells (%),[9],0%
same,Population Normal (%),[9],81%
same,Population Tubulin-Different-Phenotype (%),[9],24%
same,Total Cell Count,[9],143
same,Population Apoptotic (%),[10],50%
same,Population Fragmented Nuclei (%),[10],18%
same,Population Healthy Nuclei (%),[10],78%
same,Population Hoechst High Intensity Objects (%),[10],10%
same,Population Membrane Permeable-Phenotype (%),[10],22%
same,Population Mitochondria Different-Phenotype (%),[10],1%
same,Population Mitotic Cells (%),[10],50%
same,Population Normal (%),[10],89%
same,Population Pyknosed Nuclei (%),[10],2%
same,Population Tubulin-Different-Phenotype (%),[10],40%
same,Total Cell Count,[10],84
same,Population Apoptotic (%),[11],54%
same,Population Fragmented Nuclei (%),[11],49%
same,Population Healthy Nuclei (%),[11],29%
same,Population Hoechst High Intensity Objects (%),[11],15%
same,Population Membrane Permeable-Phenotype (%),[11],12%
same,Population Mitochondria Different-Phenotype (%),[11],41%
same,Population Mitotic Cells (%),[11],45%
same,Population Normal (%),[11],84%
same,Population Pyknosed Nuclei (%),[11],21%
same,Population Tubulin-Different-Phenotype (%),[11],93%
same,Total Cell Count,[11],123
same,Population Apoptotic (%),[12],29%
same,Population Fragmented Nuclei (%),[12],23%
same,Population Healthy Nuclei (%),[12],58%
same,Population Hoechst High Intensity Objects (%),[12],9%
same,Population Membrane Permeable-Phenotype (%),[12],7%
same,Population Mitochondria Different-Phenotype (%),[12],51%
same,Population Mitotic Cells (%),[12],70%
same,Population Normal (%),[12],90%
same,Population Pyknosed Nuclei (%),[12],17%
same,Population Tubulin-Different-Phenotype (%),[12],96%
same,Total Cell Count,[12],106
CN(C)C(=O)/C(C#N)=C/c1ccc(-c2nc3cnc4[nH]ccc4c3n2C2CCCCC2)o1,Population Apoptotic (%),[1],67%
same,Population Fragmented Nuclei (%),[1],27%
same,Population Healthy Nuclei (%),[1],43%
same,Population Hoechst High Intensity Objects (%),[1],19%
same,Population Membrane Permeable-Phenotype (%),[1],26%
same,Population Mitochondria Different-Phenotype (%),[1],17%
same,Population Mitotic Cells (%),[1],32%
same,Population Normal (%),[1],80%
same,Population Pyknosed Nuclei (%),[1],29%
same,Population Tubulin-Different-Phenotype (%),[1],36%
same,Total Cell Count,[1],131
same,Population Apoptotic (%),[2],57%
same,Population Fragmented Nuclei (%),[2],4%
same,Population Healthy Nuclei (%),[2],87%
same,Population Hoechst High Intensity Objects (%),[2],2%
same,Population Membrane Permeable-Phenotype (%),[2],2%
same,Population Mitochondria Different-Phenotype (%),[2],6%
same,Population Mitotic Cells (%),[2],42%
same,Population Normal (%),[2],97%
same,Population Pyknosed Nuclei (%),[2],7%
same,Population Tubulin-Different-Phenotype (%),[2],24%
same,Total Cell Count,[2],75
same,Population Apoptotic (%),[3],51%
same,Population Fragmented Nuclei (%),[3],28%
same,Population Healthy Nuclei (%),[3],38%
same,Population Hoechst High Intensity Objects (%),[3],61%
same,Population Membrane Permeable-Phenotype (%),[3],22%
same,Population Mitochondria Different-Phenotype (%),[3],11%
same,Population Mitotic Cells (%),[3],48%
same,Population Normal (%),[3],38%
same,Population Pyknosed Nuclei (%),[3],32%
same,Population Tubulin-Different-Phenotype (%),[3],65%
same,Total Cell Count,[3],515
same,Population Apoptotic (%),[4],18%
same,Population Fragmented Nuclei (%),[4],20%
same,Population Healthy Nuclei (%),[4],62%
same,Population Hoechst High Intensity Objects (%),[4],54%
same,Population Membrane Permeable-Phenotype (%),[4],13%
same,Population Mitochondria Different-Phenotype (%),[4],63%
same,Population Mitotic Cells (%),[4],81%
same,Population Normal (%),[4],45%
same,Population Pyknosed Nuclei (%),[4],17%
same,Population Tubulin-Different-Phenotype (%),[4],70%
same,Total Cell Count,[4],91
same,Population Apoptotic (%),[5],43%
same,Population Fragmented Nuclei (%),[5],34%
same,Population Healthy Nuclei (%),[5],46%
same,Population Hoechst High Intensity Objects (%),[5],14%
same,Population Membrane Permeable-Phenotype (%),[5],33%
same,Population Mitochondria Different-Phenotype (%),[5],5%
same,Population Mitotic Cells (%),[5],56%
same,Population Normal (%),[5],85%
same,Population Pyknosed Nuclei (%),[5],19%
same,Population Tubulin-Different-Phenotype (%),[5],41%
same,Total Cell Count,[5],141
same,Population Apoptotic (%),[6],54%
same,Population Fragmented Nuclei (%),[6],5%
same,Population Healthy Nuclei (%),[6],84%
same,Population Hoechst High Intensity Objects (%),[6],4%
same,Population Membrane Permeable-Phenotype (%),[6],2%
same,Population Mitochondria Different-Phenotype (%),[6],10%
same,Population Mitotic Cells (%),[6],45%
same,Population Normal (%),[6],95%
same,Population Pyknosed Nuclei (%),[6],9%
same,Population Tubulin-Different-Phenotype (%),[6],36%
same,Total Cell Count,[6],81
same,Population Apoptotic (%),[7],35%
same,Population Fragmented Nuclei (%),[7],27%
same,Population Healthy Nuclei (%),[7],25%
same,Population Hoechst High Intensity Objects (%),[7],61%
same,Population Membrane Permeable-Phenotype (%),[7],28%
same,Population Mitochondria Different-Phenotype (%),[7],18%
same,Population Mitotic Cells (%),[7],64%
same,Population Normal (%),[7],38%
same,Population Pyknosed Nuclei (%),[7],47%
same,Population Tubulin-Different-Phenotype (%),[7],64%
same,Total Cell Count,[7],606
same,Population Apoptotic (%),[8],44%
same,Population Fragmented Nuclei (%),[8],28%
same,Population Healthy Nuclei (%),[8],53%
same,Population Hoechst High Intensity Objects (%),[8],54%
same,Population Membrane Permeable-Phenotype (%),[8],12%
same,Population Mitochondria Different-Phenotype (%),[8],49%
same,Population Mitotic Cells (%),[8],55%
same,Population Normal (%),[8],45%
same,Population Pyknosed Nuclei (%),[8],17%
same,Population Tubulin-Different-Phenotype (%),[8],45%
same,Total Cell Count,[8],125
same,Population Apoptotic (%),[9],52%
same,Population Fragmented Nuclei (%),[9],33%
same,Population Healthy Nuclei (%),[9],37%
same,Population Hoechst High Intensity Objects (%),[9],15%
same,Population Membrane Permeable-Phenotype (%),[9],24%
same,Population Mitochondria Different-Phenotype (%),[9],8%
same,Population Mitotic Cells (%),[9],47%
same,Population Normal (%),[9],84%
same,Population Pyknosed Nuclei (%),[9],29%
same,Population Tubulin-Different-Phenotype (%),[9],46%
same,Total Cell Count,[9],143
same,Population Apoptotic (%),[10],100%
same,Population Fragmented Nuclei (%),[10],24%
same,Population Healthy Nuclei (%),[10],72%
same,Population Hoechst High Intensity Objects (%),[10],10%
same,Population Membrane Permeable-Phenotype (%),[10],14%
same,Population Mitochondria Different-Phenotype (%),[10],5%
same,Population Mitotic Cells (%),[10],0%
same,Population Normal (%),[10],89%
same,Population Pyknosed Nuclei (%),[10],2%
same,Population Tubulin-Different-Phenotype (%),[10],24%
same,Total Cell Count,[10],119
same,Population Apoptotic (%),[11],37%
same,Population Fragmented Nuclei (%),[11],28%
same,Population Healthy Nuclei (%),[11],28%
same,Population Hoechst High Intensity Objects (%),[11],62%
same,Population Membrane Permeable-Phenotype (%),[11],30%
same,Population Mitochondria Different-Phenotype (%),[11],11%
same,Population Mitotic Cells (%),[11],62%
same,Population Normal (%),[11],37%
same,Population Pyknosed Nuclei (%),[11],42%
same,Population Tubulin-Different-Phenotype (%),[11],57%
same,Total Cell Count,[11],650
same,Population Apoptotic (%),[12],57%
same,Population Fragmented Nuclei (%),[12],31%
same,Population Healthy Nuclei (%),[12],57%
same,Population Hoechst High Intensity Objects (%),[12],43%
same,Population Membrane Permeable-Phenotype (%),[12],9%
same,Population Mitochondria Different-Phenotype (%),[12],9%
same,Population Mitotic Cells (%),[12],42%
same,Population Normal (%),[12],56%
same,Population Pyknosed Nuclei (%),[12],11%
same,Population Tubulin-Different-Phenotype (%),[12],62%
same,Total Cell Count,[12],307
